Experimental data reported in article PMC12770939 (Clinical Cancer Research, 2025).

How the values were obtained:
[1] = tested on: FGFR2-expressing cell lines; details: excess Bliss score, n=14 cell lines, Supplementary Fig. S11
p110α [2] = assay: Ubiquitin pulldown; type: cell-based; details: 6 hours
[3] = tested on: phosphorylation of FGFR2, HER3 and AKT; assay: Immunoblotting after 1 hour treatment; type: cell-based; details: solely in MFE280 cells, 2-μmol/L
Procedure, shortened: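 Cells treated 1 h with 0.03 μmol/L FGFR2 inhibitor or 2 μmol/L lapatinib, then immunoblotted. Transfer to nitrocellulose; block 1 h in 5% milk/TBST RT. Primary antibody 1:1,000 overnight at 4°C; HRP secondary 1:10,000 1 h RT; ECL with film. n=2.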

RAS-GTP = RAS-GTP pulldown and RAS co-IP; type: cell-based; details: MFM223 or MFE280 cells
Procedure, shortened: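 Cells treated with FGFR2 inhibitor or lapatinib for varying durations. Lysis on ice in 25 mM Tris pH 7.5, 150 mM NaCl, 1 mM EDTA, 1% NP40, 5 mM MgCl2, 10% glycerol plus inhibitors. Lysates incubated with capture bead conjugate or mouse IgG magnetic beads (control) at 4°C for 5 h. Beads washed 3× in cold buffer, eluted in sample buffer, immunoblotted.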

HER3–p85β interaction = assay: Co-IP of p85β / HER3; type: cell-based
Procedure, shortened: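 Cells exposed to test compound or FGFR2 inhibitor at several concentrations for 1 h. Lysis in Tris pH 7.5/NaCl/EDTA/1% NP40/10% glycerol with protease and phosphatase inhibitors. 1 mg lysate incubated overnight with anti-p85β (1:100, 1 mL), then protein A agarose 2 h. Immunoblot on nitrocellulose with 1:1,000 primary overnight at 4°C, HRP secondary 1:10,000 1 h RT, ECL/film. n=2.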

p110α [4] = molecular target: p110α (Homo sapiens, UniProt P42336); assay: Ubiquitin pulldown; type: cell-based; details: PIK3CA WT cell line SUM52PE; 6 hours
Sequence of p110α (Homo sapiens, UniProt P42336) (P42336 whole entry): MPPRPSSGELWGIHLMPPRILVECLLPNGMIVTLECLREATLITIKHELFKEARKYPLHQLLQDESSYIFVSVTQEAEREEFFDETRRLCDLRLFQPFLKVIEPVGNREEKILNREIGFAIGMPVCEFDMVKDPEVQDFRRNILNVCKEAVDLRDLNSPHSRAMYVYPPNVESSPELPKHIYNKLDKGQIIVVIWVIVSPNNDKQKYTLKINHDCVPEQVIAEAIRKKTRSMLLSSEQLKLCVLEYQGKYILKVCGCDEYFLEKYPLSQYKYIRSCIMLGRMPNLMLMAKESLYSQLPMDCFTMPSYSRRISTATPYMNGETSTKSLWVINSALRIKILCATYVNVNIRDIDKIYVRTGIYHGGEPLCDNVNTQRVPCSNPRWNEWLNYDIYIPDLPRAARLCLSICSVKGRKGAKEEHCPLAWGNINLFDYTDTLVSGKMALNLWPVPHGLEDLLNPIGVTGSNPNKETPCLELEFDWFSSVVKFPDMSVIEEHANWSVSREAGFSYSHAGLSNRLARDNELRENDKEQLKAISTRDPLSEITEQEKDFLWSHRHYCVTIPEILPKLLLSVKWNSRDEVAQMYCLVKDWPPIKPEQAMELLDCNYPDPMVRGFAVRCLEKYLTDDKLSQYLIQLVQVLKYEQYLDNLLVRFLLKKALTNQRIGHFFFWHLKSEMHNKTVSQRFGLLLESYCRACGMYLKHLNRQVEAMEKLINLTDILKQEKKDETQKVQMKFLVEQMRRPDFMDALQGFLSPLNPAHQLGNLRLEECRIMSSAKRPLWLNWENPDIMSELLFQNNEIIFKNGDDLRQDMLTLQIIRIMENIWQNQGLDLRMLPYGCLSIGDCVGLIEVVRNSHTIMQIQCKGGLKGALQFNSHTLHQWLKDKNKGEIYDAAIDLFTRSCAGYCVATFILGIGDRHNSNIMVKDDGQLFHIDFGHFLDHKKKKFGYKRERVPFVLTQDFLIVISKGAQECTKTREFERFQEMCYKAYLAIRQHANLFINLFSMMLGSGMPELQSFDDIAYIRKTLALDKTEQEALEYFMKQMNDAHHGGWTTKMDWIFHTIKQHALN

[5] = tested on: MFM223 X2.2 tumor xenograft; assay: MFM223 X2.2 xenograft efficacy study; type: in vivo, NCR nude mice; details: single agent, 25 mg/kg daily for 22 days
pAKT, pS6, Ki67 = assay: IHC analysis of paired tumor tissue samples; type: in vivo, human; details: baseline vs C1D15 biopsies, nine patients
Procedure, shortened: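 Paired FFPE tumor biopsies from baseline and C1D15 during oral once-daily dosing. IHC for Ki67 (rabbit mAb clone 30-9; nuclear staining), pAKT and pS6. Cytoplasmic pAKT/pS6 scored by H-score: intensity 0, 1+, 2+, 3+. H-score = Σ(% cells at each intensity × intensity).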

[6] = Phase 1 study: plasma pharmacokinetics, noncompartmental analysis; type: in vivo, human
Procedure, shortened: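 Oral single dose on C1D1, then 7-day washout with serial plasma PK sampling, then once-daily dosing from C1D8. PK population: patients with ≥1 dose and ≥1 evaluable post-dose sample. Parameters from plasma concentration–time profiles after single and multiple doses by noncompartmental analysis, summarized by dose level.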

[7] = Phase 1 dose-escalation study NCT03006172 arm A: safety, DLT, MTD; type: in vivo, human
pAKT = assay: Western blots of PI3K signaling feedback over time; type: cell-based; details: PIK3CAmut MFM223 cells
Procedure, shortened: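 PIK3CA-mutant MFM223 and PIK3CA-WT SUM52PE cells treated with 0.5 μmol/L test compound or 1 μmol/L reference PI3Kα inhibitor, with lysates taken at several durations. Immunoblotted for pHER3 and pAKT: nitrocellulose, 5% milk/TBST block, primary 1:1,000 overnight at 4°C, HRP secondary 1:10,000, ECL/film. n=2.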

PIK3CAmut solid tumors = assay: Phase 1 study: antitumor activity per RECIST v1.1; type: in vivo, human
[8] = tested on: FDG uptake of target lesions; assay: FDG-PET imaging pharmacodynamic response; type: in vivo, human
Procedure, shortened: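 FDG-PET at baseline and after 2 weeks of oral once-daily dosing (C1D22–28; C1D15–22 for backfill). On-treatment scans 1–4 h post-dose; blood glucose <180 mg/dL required. Central read by one radiologist; up to five target lesions (tumor:background ≥2:1, longest diameter ≥15 mm). PMR: >25% decrease in mean % change of lean-body-mass-corrected SUVmax, no new FDG-avid lesions.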

mutated p110α = mutated p110α (Homo sapiens, UniProt P42336, H1047R); type: cell-based; details: FGFR2 N550K-overexpressing cells, not matched control cells; 24 h
Sequence of mutated p110α (P42336 whole entry H1047R): as the sequence (P42336 whole entry) above, with H1047R counted along it
Sequence of mutated p110α (O00459 whole entry partner): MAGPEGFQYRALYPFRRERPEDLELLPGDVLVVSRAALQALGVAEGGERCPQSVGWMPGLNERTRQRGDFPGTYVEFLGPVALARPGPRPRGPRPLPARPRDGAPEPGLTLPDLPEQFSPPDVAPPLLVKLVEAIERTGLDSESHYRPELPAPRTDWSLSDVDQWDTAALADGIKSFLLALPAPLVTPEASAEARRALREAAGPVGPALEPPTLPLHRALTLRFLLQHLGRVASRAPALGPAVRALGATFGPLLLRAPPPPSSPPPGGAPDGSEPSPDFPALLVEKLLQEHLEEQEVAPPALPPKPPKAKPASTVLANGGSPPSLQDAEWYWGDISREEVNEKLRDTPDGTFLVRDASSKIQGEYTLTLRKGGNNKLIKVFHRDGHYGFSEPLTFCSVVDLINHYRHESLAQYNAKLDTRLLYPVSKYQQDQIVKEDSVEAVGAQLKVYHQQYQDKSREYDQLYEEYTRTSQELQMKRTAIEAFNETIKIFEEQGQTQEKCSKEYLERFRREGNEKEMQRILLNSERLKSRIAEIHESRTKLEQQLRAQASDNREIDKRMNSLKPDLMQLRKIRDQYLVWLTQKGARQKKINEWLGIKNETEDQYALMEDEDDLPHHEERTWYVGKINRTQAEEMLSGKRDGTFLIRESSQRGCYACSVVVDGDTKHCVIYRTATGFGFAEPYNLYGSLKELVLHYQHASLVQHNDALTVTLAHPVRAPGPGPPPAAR

MFM223 cell line = assay: Live-cell imaging by IncuCyte, long-term proliferation; type: cell-based; details: single agent
Procedure, shortened: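 Plated at 2,000 cells/well; inhibitors added next day at set concentrations. Medium with or without inhibitors renewed every 7 days. Phase-contrast imaging every 4 h in IncuCyte Zoom; confluence tracked in six replicate wells for the whole experiment.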

PIK3CA MAF in ctDNA = assay: ctDNA PIK3CA mutation allele frequency dynamics; type: in vivo, human; details: pretreatment vs on-treatment, majority of paired specimens
[9] = tested on: SUM52PE, MFE296, AN3CA and MFE280 cell lines; assay: Dose-response proliferation assays; type: cell-based; details: MFE296, AN3CA (FGFR2-high) and MFE280 (FGFR2-low)
[10] = tested on: phosphorylation of FGFR, FRS2α, PLCɣ, AKT, and ERK; assay: Western blots of FGFR signaling; type: cell-based; details: SUM52PE, MFE296, and AN3CA cells; 24 h
Procedure, shortened: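 Lysates resolved and transferred to nitrocellulose; blocked 1 h in 5% milk/TBST (20 mM Tris-HCl pH 7.5, 135 mM NaCl, 0.1% Tween 20) at RT. Primary antibodies 1:1,000 overnight at 4°C; HRP anti-mouse or anti-rabbit 1:10,000 1 h RT. Detection by ECL and film.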

C[C@@H](Oc1ccc2[nH]nc(/C=C/c3cnn(CCO)c3)c2c1)c1c(Cl)cncc1Cl [LY2874455]
combination effect with inavolisib [1]: synergized

CS(=O)(=O)CCNCc1ccc(-c2ccc3ncnc(Nc4ccc(OCc5cccc(F)c5)c(Cl)c4)c3c2)o1 [lapatinib, reference compound]
effect on inavolisib-induced p110α ubiquitination (p110α [2]; MFE280 cells, combined with inavolisib): prevented | phosphorylation of HER3 and AKT [3]: decreased phosphorylation | RAS-GTP levels and RAS–p110α interaction (RAS-GTP): affected neither | HER3–p85β interaction (HER3–p85β interaction; MFE280 FGFR2-low cells, 1 h): suppressed

C[C@H](Nc1ccc2c(c1)OCCn1cc(N3C(=O)OC[C@H]3C(F)F)nc1-2)C(N)=O [inavolisib]
ubiquitination of p110α (p110α [4]): no ubiquitination | ubiquitination of p110α (p110α [2]; PIK3CAmut cell lines MFM223 and MFE280): induced ubiquitination | tumor growth [5]: did not result in tumor growth inhibition | PI3K pathway activity (H-scores pAKT, pS6) and Ki67 proliferation (pAKT, pS6, Ki67): consistent decrease | accumulation ([6]; continuous once-daily dosing): twofold | half-life ([6]; human, plasma, oral): 16 h | plasma exposure versus dose ([6]; single and multiple doses, 6-12 mg): dose-proportional | DLT-evaluable patients who experienced DLTs ([7]; 12-mg dose group, grade 4 hyperglycemia and grade 3 fatigue that lasted 5 days): two of four | Alopecia, related AE ([7]; All grades, N = 20): 3 (15) n (%) | Asthenia, related AE ([7]; All grades, N = 20): 2 (10) n (%) | Constipation, related AE ([7]; All grades, N = 20): 2 (10) n (%) | Decreased appetite, related AE ([7]; All grades, N = 20): 4 (20) n (%) | Diarrhea, related AE ([7]; All grades, N = 20): 9 (45) n (%) | Dysgeusia, related AE ([7]; All grades, N = 20): 2 (10) n (%) | Fatigue, related AE ([7]; All grades, N = 20): 3 (15) n (%) | Flatulence, related AE ([7]; All grades, N = 20): 2 (10) n (%) | Headache, related AE ([7]; All grades, N = 20): 2 (10) n (%) | Hyperglycemia, related AE ([7]; All grades, N = 20): 14 (70) n (%) | Hyponatremia, related AE ([7]; All grades, N = 20): 2 (10) n (%) | Lymphopenia, related AE ([7]; All grades, N = 20): 2 (10) n (%) | Nausea, related AE ([7]; All grades, N = 20): 3 (15) n (%) | Stomatitis (grouped term), related AE ([7]; All grades, N = 20): 4 (20) n (%) | Taste disorder, related AE ([7]; All grades, N = 20): 2 (10) n (%) | Thrombocytopenia, related AE ([7]; All grades, N = 20): 2 (10) n (%) | Total number of patients with at least one AE, related AE ([7]; All grades, N = 20): 19 (95) n (%) | Vision blurred, related AE ([7]; All grades, N = 20): 2 (10) n (%) | Vomiting, related AE ([7]; All grades, N = 20): 4 (20) n (%) | Weight decreased, related AE ([7]; All grades, N = 20): 3 (15) n (%) | patients with at least one related AE leading to dose modification ([7]; Eleven patients, N = 20): 55% | Alopecia, related AE ([7]; Grades 3–5, N = 20): 0 n (%) | Asthenia, related AE ([7]; Grades 3–5, N = 20): 1 (5) n (%) | Constipation, related AE ([7]; Grades 3–5, N = 20): 0 n (%) | Decreased appetite, related AE ([7]; Grades 3–5, N = 20): 0 n (%) | Diarrhea, related AE ([7]; Grades 3–5, N = 20): 0 n (%) | Dysgeusia, related AE ([7]; Grades 3–5, N = 20): 0 n (%) | Fatigue, related AE ([7]; Grades 3–5, N = 20): 1 (5) n (%) | Flatulence, related AE ([7]; Grades 3–5, N = 20): 0 n (%) | Headache, related AE ([7]; Grades 3–5, N = 20): 0 n (%) | Hyperglycemia, related AE ([7]; Grades 3–5, N = 20): 4 (20) n (%) | Hyponatremia, related AE ([7]; Grades 3–5, N = 20): 0 n (%) | Lymphopenia, related AE ([7]; Grades 3–5, N = 20): 1 (5) n (%) | Nausea, related AE ([7]; Grades 3–5, N = 20): 1 (5) n (%) | Stomatitis (grouped term), related AE ([7]; Grades 3–5, N = 20): 0 n (%) | Taste disorder, related AE ([7]; Grades 3–5, N = 20): 0 n (%) | Thrombocytopenia, related AE ([7]; Grades 3–5, N = 20): 0 n (%) | Total number of patients with at least one AE, related AE ([7]; Grades 3–5, N = 20): 8 (40) n (%) | Vision blurred, related AE ([7]; Grades 3–5, N = 20): 0 n (%) | Vomiting, related AE ([7]; Grades 3–5, N = 20): 0 n (%) | Weight decreased, related AE ([7]; Grades 3–5, N = 20): 1 (5) n (%) | grade 5 AE ([7]; N = 20): No grade 5 AE | grade of treatment-related diarrhea events ([7]; N = 20): 1 to 2 | treatment-related grade ≥3 gastrointestinal toxicities ([7]; N = 20): No treatment-related grade ≥3 gastrointestinal toxicities | serious AE related to inavolisib ([7]; grade 4 hyperglycemia, 12-mg cohort): One patient | colitis ([7]; monotherapy, including nine patients on treatment for ≥5 months): not observed | maximum tolerated dose (MTD) ([7]; once daily oral, patients with PIK3CAmut solid tumors): 9 mg | treatment-related rash ([7]; one patient, grade 1, N = 20): 5% | time to pAKT reactivation (pAKT; 0.5-μmol/L inavolisib): 24 hours | median progression-free survival (PFS) (PIK3CAmut solid tumors; 95% CI, 3.5–7.3): 3.7 months | landmark PFS rate at 6 months (PIK3CAmut solid tumors; 95% CI, 15–59): 37% | clinical benefit rate (PIK3CAmut solid tumors; N = 20 (n = 9)): 45% | best overall response rate (PR) (PIK3CAmut solid tumors; patients with measurable disease (n = 19), RECIST v1.1): 26% | duration of response (PIK3CAmut solid tumors; responders with a confirmed response, 95% CI, 3.0–not evaluable): 3.7 months | mean reduction in uptake ([8]; 6 mg): 25% | patients achieving a PMR ([8]; 6 mg, 4/7): 57% | mean reduction in uptake ([8]; >6 mg): 43% | patients achieving a PMR ([8]; >6 mg, 12/13): 92% | mutated p110α protein level (mutated p110α): degradation | day of rebound in proliferation (resistance) after treatment initiation (MFM223 cell line): 11 days | PIK3CA MAF over time (PIK3CA MAF in ctDNA): decreased | binding of p85β to HER3 (HER3–p85β interaction; SUM52PE, MFM223, and MFE280 cells, 1 hour): did not affect

CCN1CCN(c2ccc(Nc3cc(N(C)C(=O)Nc4c(Cl)c(OC)cc(OC)c4Cl)ncn3)cc2)CC1 [infigratinib]
combination effect with inavolisib [1]: synergized | sensitivity of cell lines [9]: sensitive | reduction of phosphorylation of FGFR and downstream effectors [10]: equal potency

Cc1nc(NC(=O)N2CCC[C@H]2C(N)=O)sc1-c1ccnc(C(C)(C)C(F)(F)F)c1 [alpelisib, reference compound]
time to pAKT rebound (pAKT; 1-μmol/L alpelisib): 30 minutes
